Data as given in publication PMC3240942 (Molecular cell, 2011).
One block for each molecule: values may come before it. Where no end group is shown, it is not given here.

Tests used:
Sirt1 [1] = target: T1, Sirt1 (Mus musculus, UniProt Q923E4); assay: Sirt1 deacetylase activity against Ac-p53, peptide added in trans; assay type: biochemical; details: Figure S2G
T1 sequence (Q923E4 1-737): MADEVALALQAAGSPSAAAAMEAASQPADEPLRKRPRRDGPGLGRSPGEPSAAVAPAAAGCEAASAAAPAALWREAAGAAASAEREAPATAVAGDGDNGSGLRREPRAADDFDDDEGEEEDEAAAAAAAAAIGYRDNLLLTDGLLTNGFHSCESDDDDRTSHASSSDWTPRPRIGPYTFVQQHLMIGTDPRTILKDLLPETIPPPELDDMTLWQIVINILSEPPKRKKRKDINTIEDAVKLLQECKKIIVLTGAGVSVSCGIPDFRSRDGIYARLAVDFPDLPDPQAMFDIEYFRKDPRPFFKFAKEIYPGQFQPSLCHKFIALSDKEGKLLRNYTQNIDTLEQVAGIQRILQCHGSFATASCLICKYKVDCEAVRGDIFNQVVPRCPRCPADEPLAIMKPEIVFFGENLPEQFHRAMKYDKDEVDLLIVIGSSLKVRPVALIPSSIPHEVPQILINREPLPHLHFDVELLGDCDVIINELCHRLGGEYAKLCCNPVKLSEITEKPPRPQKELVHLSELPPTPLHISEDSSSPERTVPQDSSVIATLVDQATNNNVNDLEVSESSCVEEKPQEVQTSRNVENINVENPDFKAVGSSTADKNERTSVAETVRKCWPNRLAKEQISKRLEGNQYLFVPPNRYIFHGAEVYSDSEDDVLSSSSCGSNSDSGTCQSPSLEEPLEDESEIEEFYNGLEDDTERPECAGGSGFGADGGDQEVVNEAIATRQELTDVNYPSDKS

Sirt6 = assay: Fluorometric Sirt6 deacetylase assay; assay type: biochemical; details: 150 μM peptide, CycLex SIRT6 fluorometric kit; N=4
How it was run: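 His-tagged Sirt6 was assayed with the CycLex SIRT6 fluorometric kit. Kit buffer was replaced by 50 mM HEPES pH 7.0, 1 mM DTT, 10 mM MgCl2, 200 mM NaCl plus protease/phosphatase inhibitors. WT or GPDR-mutant ESA peptide (150 μM) or no peptide was present. N=4; mean ± s.e.m.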

Sirt1 [2] = target: T1, Sirt1; assay: Lineweaver-Burk kinetics of Sirt1; assay type: biochemical; details: against both Ac-H4 and NAD+; Lineweaver-Burk plot
How it was run: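 His-Sirt1 (2 μg) was pre-incubated 5 min at room temperature in HEPES pH 7.0 buffer with mutant ESA peptide at 0, 60, 120 or 240 μM. Ac-K16 H4 fluorogenic dipeptide was varied at 500 μM NAD+, or NAD+ was varied at 100 μM substrate. Reactions ran 25 min at 37 °C and were stopped with nicotinamide developer; ex 355/em 460 nm, no-NAD+ blank subtracted. Triplicates. Kis/Kii came from a double-reciprocal noncompetitive model fit, Km from the same analysis, kcat from a Michaelis–Menten fit.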

deacetylase core [3] = assay: Pull-down of deacetylase core with immobilized GPDR-ESA peptide; assay type: binding, mouse; details: streptavidin pull-down, Figure S2E top
How it was run: (§1)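 Biotinylated peptide (mutant ESA or acetyl-H4) was bound to streptavidin agarose for 1 h at room temperature, washed, and held in PBS/1% Triton X-100. Beads (30 μl) took 2 μg GST-fused or His-tagged protein for 2 h at room temperature. Beads were washed with PBS/1% Triton/200 mM NaCl and eluted in β-ME SDS buffer at 95 °C for 10 min. Blots ran on 4–12% SDS-PAGE; biotin-only beads were the control.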

[4] = system: ESA-deacetylase core interaction; assay: Competition of the ESA-deacetylase core interaction; assay type: binding, mouse; details: competing GPDR-ESA peptide (Figure S2E) or 2 μg GST-LZ (N=5)
How it was run: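 Biotinylated ESA peptide (100 μl at 300 nmole/ml) bound to 1 ml streptavidin agarose for 1 hr at room temperature, washed with PBS, and resuspended in PBS/1% Triton X-100 with protease inhibitors. 30 μl beads incubated 2 hrs at room temperature with deacetylase core and competitor. Biotin-only beads as negative control. Bound core quantified by immunoblot, N=5, mean ± s.e.m.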

Sirt1 [5] = target: T1, Sirt1; assay: Sirt1 deacetylase activity in presence of GST-LZ; assay type: biochemical; details: compared to GST alone, Figure S3B
deacetylase core [6] = assay: GST pull-down of deacetylase core with GST-LZ or GST-ESA; assay type: binding, mouse; details: GST pull-down, GST-LZ vs GST-ESA
How it was run: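 His-tagged deacetylase core (a.a. 184-510) incubated with GST, GST-ESA or GST-LZ (DBC1 LZ, a.a. 243-264), 2 μg of each. Unbound protein washed off on micro-spin columns with PBS/1% Triton X-100/200 mM NaCl. Elution in SDS buffer with β-ME at 95 °C for 10 min; 4–12% gradient SDS-PAGE and Western blot for bound core and GST fusions.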

[7] = system: Lys 382 acetylated-p53 (Ac-p53); assay: Deacetylation of Lys 382 acetylated-p53 by recombinant WT/mutant Sirt1; assay type: biochemical, mouse Sirt1; details: recombinant Sirt1 2 μg, acetylated GST-p53 0.2 μg, 0.5 mM NAD+, pH 7.0, 37 °C; immunoblot
How it was run: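 Recombinant His-tagged WT or C-terminally truncated/point-mutant mouse Sirt1 (2 μg) incubated with acetylated GST-p53 (0.2 μg) and 0.5 mM NAD+ in 50 mM HEPES pH 7.0, 1 mM DTT, 10 mM MgCl2, 200 mM NaCl plus protease/phosphatase inhibitors. Reactions ran at 37 °C for indicated times and were stopped with SDS sample buffer. Read-out: immunoblot with acetyl-K382 p53 antibody; loading checked by Coomassie, Ponceau S or Western blot.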

[3H]Ac-histone H4 = [3H]Ac-histone H4 deacetylation, O-[3H]acetyl-ADP-ribose scintillation counting; assay type: biochemical; details: [3H]Ac-histone H4 substrate; N=4; "almost"
How it was run: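 WT or mutant recombinant Sirt1 (including ΔESA, G644P, D650R, G644P/D650R) was reacted with [3H]acetyl-histone H4. Activity was quantified by scintillation counting of released O-[3H]acetyl-ADP-ribose. N=4; mean ± s.e.m.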

native Ac-histone H3 = assay: Deacetylation of native Ac-histone H3 by recombinant Sirt1; assay type: biochemical
p53 = assay: Deacetylation of p53 in transfected H1299 cells; assay type: cell-based; details: co-transfected with p53
How it was run: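 H1299 cells were transiently co-transfected with a p53 vector and a WT or ΔESA Sirt1 vector; empty vector was the negative control. Acetylated p53 was detected by immunoblot with an acetyl-K382-specific antibody.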

[8] = system: p53 target genes p21, PUMA and Bim; assay: Expression of p53 target genes in H1299 cells; assay type: cell-based; details: co-expressed p53
How it was run: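 H1299 cells transiently co-transfected with a p53 expression vector and a WT or ΔESA Sirt1 expression vector; empty vector as control. Levels of the p53-activated genes p21, PUMA and Bim were then visualized.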

Flag-p65 (NF-κB) = assay: Co-immunoprecipitation of Sirt1 with Flag-p65 in Hela cells; assay type: cell-based; details: V5-tagged Sirt1
How it was run: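 Transient co-transfection of HeLa cells with Flag-NF-κB p65 plus V5-tagged full-length or ΔESA Sirt1. p65 was pulled down with anti-Flag, and bound Sirt1 was detected by anti-V5 immunoblot alongside input levels.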

GST-Ac-p53 = assay: Pull-down of Sirt1 / core fragments with GST-Ac-p53; assay type: binding; details: in vitro pull-down
How it was run: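 In vitro pull-downs with GST-Ac-p53 or GST alone as negative control. Recombinant Flag-tagged full-length or ΔESA (a.a. 631-655 deleted) Sirt1 pulled down with anti-Flag, bound GST-Ac-p53 detected by GST immunoblot, and Sirt1 shown by Coomassie. Alternatively, core (a.a. 184-510) or Core-ESA with GST-Ac-p53 (2 μg each) in GST pull-down, bound core detected by Sirt1 immunoblot.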

Ac-H3 = assay: Interaction of Sirt1 with Ac-H3 purified from Hela cells; assay type: binding; details: Figure S3A
Ac-H4 = assay: Interaction of Sirt1 with Ac-H4 purified from Hela cells; assay type: binding; details: Figure S3A
[9] = Pull-down of GST fusion proteins with immobilized GPDR-ESA peptide; assay type: binding; details: Figure S2F
How it was run: as §1

[10] = target: T2, Sirt1 deacetylase core (Core, a.a. 184-510) (mouse, UniProt Q923E4 184-510); assay: pull-down
T2 sequence (looked up): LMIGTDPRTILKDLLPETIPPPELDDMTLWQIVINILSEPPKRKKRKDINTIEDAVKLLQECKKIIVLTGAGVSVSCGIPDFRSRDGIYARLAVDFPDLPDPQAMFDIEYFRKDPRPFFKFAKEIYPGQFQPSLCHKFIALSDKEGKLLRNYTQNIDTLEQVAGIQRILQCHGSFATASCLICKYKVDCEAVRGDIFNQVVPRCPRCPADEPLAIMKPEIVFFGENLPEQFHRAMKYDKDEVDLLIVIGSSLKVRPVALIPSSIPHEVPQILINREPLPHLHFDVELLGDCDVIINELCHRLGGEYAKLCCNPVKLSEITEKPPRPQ

effect on Sirt6 activity (Sirt6): had no effect on Sirt6 activity | mode of inhibition (Sirt1 [2]): noncompetitive inhibitor | binding to deacetylase core (deacetylase core [3]): also bound to the deacetylase core
Molecule: GPDR-ESA peptide: ESA peptide containing a mutation of two residues, G644P and D650R (GPDR) (QYLFVPPNRYIFHPAEVYSRSEDDV; also: biotinylated, position not given here)
inhibition of Sirt1 activity against Ac-p53 (Sirt1 [1]): also inhibited Sirt1 activity against Ac-p53 | inhibition of ESA-deacetylase core interaction [4]: ESA-deacetylase core interaction was inhibited

Molecule: GST-LZ: LZ domain of DBC1 (a.a. 243-264) fused to GST (LQRRYRSLLVPSDFLSVHLSWL; also: fused to GST, end not given here)
inhibition of ESA-deacetylase core interaction [4]: prevented the ESA-deacetylase core interaction | reduction of Sirt1 deacetylase activity (Sirt1 [5]): significantly reduced Sirt1 deacetylase activity | relative strength of interaction with deacetylase core (deacetylase core [6]): stronger than the ESA-deacetylase core interaction

Molecule: GPDR: Sirt1 with a double mutation G644P and D650R
deacetylase activity against Ac-p53 [7]: very little deacetylase activity | fold reduction of Sirt1 activity ([3H]Ac-histone H4): ~10 fold

B1: ΔESA Sirt1: Sirt1 with the 25 a.a. ESA region (a.a. 631-655) deleted (protein)
chain: MADEVALALQAAGSPSAAAAMEAASQPADEPLRKRPRRDGPGLGRSPGEPSAAVAPAAAGCEAASAAAPAALWREAAGAAASAEREAPATAVAGDGDNGSGLRREPRAADDFDDDEGEEEDEAAAAAAAAAIGYRDNLLLTDGLLTNGFHSCESDDDDRTSHASSSDWTPRPRIGPYTFVQQHLMIGTDPRTILKDLLPETIPPPELDDMTLWQIVINILSEPPKRKKRKDINTIEDAVKLLQECKKIIVLTGAGVSVSCGIPDFRSRDGIYARLAVDFPDLPDPQAMFDIEYFRKDPRPFFKFAKEIYPGQFQPSLCHKFIALSDKEGKLLRNYTQNIDTLEQVAGIQRILQCHGSFATASCLICKYKVDCEAVRGDIFNQVVPRCPRCPADEPLAIMKPEIVFFGENLPEQFHRAMKYDKDEVDLLIVIGSSLKVRPVALIPSSIPHEVPQILINREPLPHLHFDVELLGDCDVIINELCHRLGGEYAKLCCNPVKLSEITEKPPRPQKELVHLSELPPTPLHISEDSSSPERTVPQDSSVIATLVDQATNNNVNDLEVSESSCVEEKPQEVQTSRNVENINVENPDFKAVGSSTADKNERTSVAETVRKCWPNRLAKEQISKRLEGNLSSSSCGSNSDSGTCQSPSLEEPLEDESEIEEFYNGLEDDTERPECAGGSGFGADGGDQEVVNEAIATRQELTDVNYPSDKS
modifications: left off: V5, end not stated, kept
deacetylase activity against Ac-p53 [7]: did not have any deacetylase activity | deacetylase activity against native Ac-histone H3 (native Ac-histone H3): did not have any deacetylase activity | deacetylation of p53 in vivo (p53): WT Sirt1, but not ΔESA Sirt1, was able to deacetylate p53 | suppression of p53 target gene expression [8]: failed to suppress the expression of p53 target genes | co-immunoprecipitation with Flag-p65 (Flag-p65 (NF-κB)): did so very poorly | binding to GST-Ac-p53 (GST-Ac-p53): bound poorly to GST-Ac-p53 compared to full-length Sirt1 | interaction with Ac-H3 (Ac-H3): significantly weakened the interaction | interaction with Ac-H4 (Ac-H4): significantly weakened the interaction

binding to immobilized GPDR-ESA peptide [9]: bound to the GPDR-ESA peptide
B2: GST-Sirtuin domain: GST fused to Sirtuin domain (a.a. 236-490) (protein)
chain: EDAVKLLQECKKIIVLTGAGVSVSCGIPDFRSRDGIYARLAVDFPDLPDPQAMFDIEYFRKDPRPFFKFAKEIYPGQFQPSLCHKFIALSDKEGKLLRNYTQNIDTLEQVAGIQRILQCHGSFATASCLICKYKVDCEAVRGDIFNQVVPRCPRCPADEPLAIMKPEIVFFGENLPEQFHRAMKYDKDEVDLLIVIGSSLKVRPVALIPSSIPHEVPQILINREPLPHLHFDVELLGDCDVIINELCHRLGGEYA
modifications: left off: GST, end not stated, kept

binding result [10]: binds
Molecule: QYLFVPPNRYIFHGAEVYSDSEDDV (domain or fragment, mouse, UniProt Q923E4 631-655, looked up) [GST-ESA (ESA fused to GST)]
